Sampled rows, rich in hits. Any-hit rate of the full collection: about 3.1%.
F508del corr: CFTR F508del correction in bronchial cells. CFBE cells, YFP halide quenching; stimulated with forskolin plus potentiator P3; % fluorescence drop versus neutral controls. activity (quench increase), % at 7.58 µM. hit rate 0.36% among 350,000. AID 720511;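 active = mean added fluorescence quench of at least 8% versus neutral control, with both replicates also reaching 8%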;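 also: cells transiently co-express mutant CFTR-F508del with the halide-sensitive YFP; corrector assay measuring rescue of mutant channel to the surface after 24 h compound exposure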
Ecoli rRNA inh: inhibitors of bacterial rRNA selective over humanized ribosomes; E. coli WT GFP vs humanized-ribosome RFP mutants, fluorescence, 24 h; stronger effect = lower value; DMSO median 0, no signal -100; GFP signal change (wild-type ribosome), % (no concentration beside the values); hit rate 1.6% among 350,000;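 active = significant combined selectivity score with lowered wild-type GFP, culture density cut under 30%, mutant RFP and density less affected; inactive = any of these conditions unmet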
SIRT5 block: blocks human SIRT5 desuccinylation of peptide | Q9NXA8 | Purified SirT5, succinyl-peptide AMC, trypsin-coupled fluorescence | inhibition, % at 15 µM | hit rate 1.1% among 330,000; in the data active = inhibition above about 15%
Target sequence (Q9NXA8 whole entry, looked up): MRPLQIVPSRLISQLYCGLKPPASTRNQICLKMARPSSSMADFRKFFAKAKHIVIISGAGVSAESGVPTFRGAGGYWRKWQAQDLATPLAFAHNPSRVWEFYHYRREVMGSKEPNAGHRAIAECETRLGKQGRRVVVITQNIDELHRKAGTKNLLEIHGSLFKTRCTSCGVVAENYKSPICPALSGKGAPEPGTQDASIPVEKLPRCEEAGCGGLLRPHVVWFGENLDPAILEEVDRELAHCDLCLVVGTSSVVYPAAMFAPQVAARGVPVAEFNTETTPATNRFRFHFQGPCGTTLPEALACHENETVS
ERAP1 inh: blocks human ERAP1 aminopeptidase activity; Q9NZ08; recombinant ERAP1, Leu-AMC fluorescence, 60 min; inhibition, % at 10.7 µM; hit rate 0.15% among 340,000; AID 652197;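 active = mean replicate inhibition of at least 30%, or all replicates individually reaching that 30% level; inactive = mean below 30% and not every replicate reaching it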;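 also: 0% = neutral control wells and 100% = L-leucinethiol positive control wells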
S100A4 MyoIIA: blocks human S100A4 binding to myosin IIA peptide. hit rate 0.14% among 360,000. S100A4/TAMRA-MyoIIA peptide fluorescence polarization. inhibition, % at 10.7 µM. P26447;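 active = mean inhibition of at least 70% across replicates, with every replicate also reaching that level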
Target sequence (P26447 whole entry, looked up): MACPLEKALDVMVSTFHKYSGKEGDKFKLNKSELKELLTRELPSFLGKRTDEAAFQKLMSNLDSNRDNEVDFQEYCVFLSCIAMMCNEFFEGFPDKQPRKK
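incubation = readout 5 min after mixing, signal stable up to 60 min | system = S100A4 monomer protein | buffer or medium = HEPES pH 7.2 with CaCl2, KCl, NaCl, DTT, Triton | benchmarks = neutral control DMSO, positive control TFP | also added = fluorescent myosin IIA peptide, 5 nM | compound dosing = one concentration per compound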
* hit, by the source's call; . = not tested or not shown; ! = not active in a repeat.

SMILES | F508del corr | Ecoli rRNA inh | SIRT5 block | ERAP1 inh | S100A4 MyoIIA
Cc1cc(C)cc(N(C(=O)c2csnn2)C(C(=O)NC(C)(C)C)c2ccccn2)c1 (stereo not given) | 1 | 7 | 26* | 1 | 11
C[C@@H]1CN([C@H](C)CO)C(=O)c2cc(NC(=O)Nc3ccccc3)ccc2O[C@H]1CN(C)S(=O)(=O)c1ccccc1 | -1 | -2 | 0 | 0 | 7
O=C(C1CC1)N1CC(=O)N2[C@H](C1)[C@H](c1ccc(-c3cccnc3)cc1)[C@@H]2CO | -2 | 2 | 2 | 5 | -12
O=C(C[C@H]1CC[C@@H]2[C@H](COC[C@H](O)CN2Cc2cc(F)ccc2F)O1)N1CCc2ccccc2C1 | 0 | -12 | -2 | 2 | 6
COCc1cc(C)nc(SCC[N+](C)(C)CC(=O)Nc2ccccc2)c1C#N | 0 | 4 | -4 | 6 | 3
C[C@H](NC(=O)C[C@H]1CC[C@H](NS(=O)(=O)c2cccc(F)c2)[C@@H](CO)O1)c1ccccc1 | 1 | 3 | 3 | 1 | 1
O=c1cc(-c2ccccc2)[nH]c2ccc(F)cc12 | 8.6* | 13 | . | . | 0
O=S(=O)(Cc1ccc(Cl)cc1)N1CCN(Cc2ccccc2)CC1 | 3 | 10 | -1 | 0 | -2
Cc1ccc(NC(=O)Cc2nc(-c3c[nH]c(C(=O)N4CCCC4)c3)cs2)c(C)c1 | 8.8* | . | -1 | -1 | -6
CCC(CO)n1c(=S)[nH]c2cc(OC)c(OC)cc2c1=O (stereo not given) | -3 | -22* | 3 | 1 | -1
Cn1c(-[n+]2c(-c3ccccc3)cc(-c3ccccc3)cc2-c2ccccc2)nc2c([N+](=O)[O-])cccc21 | . | -22* | 0 | 2 | -1
COc1ccc(S(=O)(=O)Nc2ccc3c(c2)C(=O)N([C@H](C)CO)C[C@@H](C)[C@@H](CN(C)S(=O)(=O)c2ccccc2)OCCCC[C@@H](C)O3)cc1 | 2 | -3 | 24* | 2 | 1
COc1ccccc1S(=O)(=O)N(C)C[C@H]1Oc2cc(C#CCC(C)C)ccc2S(=O)(=O)N([C@H](C)CO)C[C@@H]1C | 0 | 0 | 30* | 1 | 4
Cc1ccnc(Nc2nc(-c3sc(C)nc3C)cs2)c1 | -2 | -34* | 2 | 3 | 0
CC(Oc1ccccc1)C(=O)Nc1nnc(S(=O)(=O)Nc2ccccc2)s1 (stereo not given) | 0 | -13* | 7 | 0 | 2
Cc1ccc(S(=O)(=O)/N=C(/Nc2c(C)n(C)n(-c3ccccc3)c2=O)c2ccccc2)cc1 | -2 | 3 | -3 | 1 | 0
Cc1cc(C(=O)N/N=C/c2ccc(-c3ccc([N+](=O)[O-])cc3Cl)o2)n[nH]1 | -2 | -32* | -3 | 2 | 4
C[C@@H]1CN([C@H](C)CO)C(=O)c2cc(C3=CCCC3)cnc2O[C@H]1CN(C)C(=O)c1cccnc1 | 1 | 2 | -11 | 1 | -4
COc1ccc2c3c([nH]c2c1)[C@H](CO)N(C(=O)C1CCC1)CC31CN(S(C)(=O)=O)C1 | -1 | -2 | -1 | 3 | -6
COCC(=O)Nc1ccc2c(c1)[C@H]1C[C@@H](CC(=O)NCc3cccnc3)O[C@@H](CO)[C@H]1O2 | 0 | 1 | -5 | 0 | 11
COCC1CN(CCc2ccc(F)cc2)S(=O)(=O)c2c(F)cccc2O1 (stereo not given) | 1 | -22* | 1 | -3 | -6
C[C@H]1CN([C@@H](C)CO)C(=O)c2cc(NS(=O)(=O)c3ccc(F)cc3)ccc2O[C@@H]1CN(C)S(=O)(=O)c1cccs1 | -2 | -2 | 0 | -3 | 0
O=C(NNS(=O)(=O)c1cccc(Cl)c1)c1cc(-c2ccc(F)cc2)nc2ccccc12 | -1 | -19* | -3 | -4 | -1
Cc1ccc(C(=O)COC(=O)C(C)N2C(=O)C3C4CCC(C4)C3C2=O)cc1 (stereo not given) | 0 | -16 | 1 | -3 | -3
Cc1ccc(C(=O)N/C(=C\c2ccc(Br)cc2)c2nc(=S)[nH][nH]2)cc1 | 1 | -25* | -1 | 3 | 7
SMILES | F508del corr | Ecoli rRNA inh | SIRT5 block | ERAP1 inh | S100A4 MyoIIA
O=C(COC(=O)c1ccc(Br)o1)Nc1ncc([N+](=O)[O-])s1 | 4 | -28 | 16* | 8 | 1
O=C(C[C@@H]1C[C@H]2c3cc(NC(=O)Nc4ccccc4)ccc3O[C@H]2[C@H](CO)O1)NCCN1CCCCC1 | -2 | 5 | -5 | -1 | -6
Cc1ccc(C(=O)N2CC(=O)Nc3ccc(F)cc3C2c2ccccc2)cc1 (stereo not given) | 3 | 3 | 15* | 2 | -2
C=CCNC(=S)Nc1ccc(N2CCOCC2)c(S(=O)(=O)Nc2ccccc2Cl)c1 | 1 | -34* | -3 | -4 | -5
C[C@@H]1CCCCO[C@@H](CN(C)C(=O)CCC(F)(F)F)[C@@H](C)CN([C@H](C)CO)C(=O)c2cc(NS(=O)(=O)c3ccc(Cl)cc3)ccc2O1 | 0 | 2 | 6 | 3 | 0
CO/N=C/CC(=O)c1ccc(-c2ccccc2)cc1 | -8 | 4 | 29* | -8 | -10
COc1ccccc1-c1ccc2c(c1)O[C@@H](CN(C)Cc1ccc3c(c1)OCO3)[C@@H](C)CN([C@H](C)CO)S2(=O)=O | 3 | -2 | 17* | 0 | 3
COC(=O)CC1(c2ccccc2)C(=O)c2ccccc2C1=O | -5 | -17 | -1 | -1 | -4
CS(=O)(=O)N1CC2(C1)[C@@H](c1ccccc1)[C@@H](CO)N2Cc1ccccn1 | 0 | 3 | -4 | 0 | -1
CC(C)NC(=O)NCC[C@H]1CC[C@H](NC(=O)CN(C)C)[C@@H](CO)O1 | 1 | 3 | 1 | 0 | 15
Cc1ccc(/C=N/NC(=O)c2cccc(S(=O)(=O)Nc3cccc(Cl)c3)c2)o1 | -1 | -21* | -3 | 5 | -2
C[C@@H]1CCCCO[C@@H](CN(C)S(=O)(=O)c2ccc(F)cc2)[C@H](C)CN([C@H](C)CO)C(=O)c2cc(NC(=O)Nc3ccc(C(F)(F)F)cc3)ccc2O1 | 5 | -3 | 15* | -2 | -3
O=C(O)CCCCCCCCc1cn(Cc2ccc(C(=O)c3ccccc3)cc2)nn1 | 14* | -16 | . | -12 | 16
CN1c2ccc(-c3ccccc3F)cc2[C@H]2[C@H](CCN2S(=O)(=O)c2ccccc2)[C@@H]1CO | 2 | 2 | 9 | -1 | -4
COc1ccc(CN(C)C[C@@H]2OCCCC[C@@H](C)Oc3ccc(NC(=O)Nc4ccc(F)cc4)cc3C(=O)N([C@H](C)CO)C[C@H]2C)cc1 | -1 | -33 | 9 | 0 | 5
COc1cccc(-c2ccc3c(c2)O[C@@H](CN(C)C(=O)c2ccccc2F)[C@H](C)CN([C@H](C)CO)S3(=O)=O)c1 | -2 | -3 | 7 | . | -15
C[C@H](CO)N1C[C@H](C)[C@H](CN(C)C(=O)Cc2ccncc2)Oc2ncc(C3=CCCC3)cc2C1=O | -3 | 0 | -7 | 0 | -31
C/C=C/c1ccc([C@@H]2[C@H](CO)N(CC3CC3)C23CN(S(C)(=O)=O)C3)cc1 | -1 | 4 | -1 | 1 | 0
C/C(=N\Nc1ncc(Cl)cc1Cl)c1ccc2c(c1)OCO2 | -2 | 6 | 25* | -2 | 0
COCC#Cc1ccc([C@H]2[C@@H](CO)N3CCCCN(C(=O)Nc4cc(F)ccc4F)C[C@@H]23)cc1 | -1 | 1 | 5 | 0 | -9
O=C(O)/C=C/C(=O)Nc1ccc2c(c1)C(=O)c1ccccc1C2=O | 0 | -35* | 7 | 5 | -1
C/C(=N\Nc1ccc(Cl)c(C(=O)O)c1)c1ccc[nH]1 | 0 | 1 | 24* | . | -2

Source: PubChem BioAssay (Broad Institute)
